Screens as filed in PubChem BioAssay.
HePTP inh = blocks human HePTP tyrosine phosphatase | P35236 | recombinant HePTP phosphatase activity, OD absorbance | inhibition, % at 20 µM | 110,000 compounds, 0.64% hits | AID 521; in the data active means inhibition above about 50%
Ecoli tolC = blocks growth of E. coli BW25113 tolC mutant; OD615; growth inhibition, % at 10 µM (by protocol); 65,000 compounds, 2.2% hits; AID 573;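 active means growth inhibition at or above a cutoff equal to the mean over every tested compound plus 3 SD, cut at about 60% in these data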;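 further: growth measured after 20 h incubation at 37 °C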
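Test system: tolC-deleted E. coli BW25113 | Medium: LB with kanamycin 50 µg/mL | Compound dosing: Single concentration, 10 µM final per compound | Schedule: 37 °C, 20 h exposure | Measured by: OD at 615 nm | Evaluation: Percent growth inhibition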
PLAP activator = human PLAP activation; 96,000 compounds, 1.2% hits; purified PLAP enzyme, luminescent substrate read-out; hits give high values; activation fold at 20 µM; in the data active means activation fold above about 2
Target sequence (P05187 whole entry, looked up): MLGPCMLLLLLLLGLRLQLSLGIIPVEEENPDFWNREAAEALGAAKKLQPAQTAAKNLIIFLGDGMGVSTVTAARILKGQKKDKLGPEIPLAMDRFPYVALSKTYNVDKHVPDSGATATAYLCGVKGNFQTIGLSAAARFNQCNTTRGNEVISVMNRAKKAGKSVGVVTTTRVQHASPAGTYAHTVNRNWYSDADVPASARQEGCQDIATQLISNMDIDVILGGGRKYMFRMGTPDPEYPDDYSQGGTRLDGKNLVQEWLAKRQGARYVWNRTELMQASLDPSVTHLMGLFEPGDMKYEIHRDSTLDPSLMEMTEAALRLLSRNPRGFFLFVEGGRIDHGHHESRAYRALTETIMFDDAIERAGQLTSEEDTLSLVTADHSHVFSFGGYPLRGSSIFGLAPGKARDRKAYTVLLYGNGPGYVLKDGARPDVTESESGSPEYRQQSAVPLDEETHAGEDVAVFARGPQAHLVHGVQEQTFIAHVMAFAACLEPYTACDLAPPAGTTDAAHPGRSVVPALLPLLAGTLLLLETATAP
E coli WT exp = E. coli BW25113 growth inhibition, expanded screen; AID 710; growth inhibition, % at 100 µM; 98,000 compounds, 0.15% hits; OD600 absorbance;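 active means growth inhibition above about 50% at one test dose, limit read from the data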;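 further: growth measured after 20 h incubation at 37 °C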
PostGolgi yeast = growth inhibition of a yeast mutant, post-Golgi transport screen | post-Golgi transport phenotypic cell assay | inhibition, % at 10 µM | 98,000 compounds, 0.9% hits;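 further: yeast cells grown in 1536-well plates; yeast grown about 18 h at 30C before absorbance read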
PostGolgi ctrl = yeast control strain growth, post-Golgi counter-screen. efflux-deficient yeast background strain, growth absorbance A615, 16 h. inhibition, % at 10 µM. 98,000 compounds, 5% hits. AID 738
Each line names hits and unclear results; the compound was inactive in the other large screens. Rows were chosen to be rich in hits. Some 5.5% of all compounds tested hit in one or more screens of this group. Unless noted, no stated cut-off is given here; in the data, active means inhibition above about 30%; inactive means the rest.

CC(C)OC(=O)c1c(NC(=O)/C=C/C(=O)O)sc2c1CCCCC2	none (no result: Ecoli tolC, PLAP activator, E coli WT exp, PostGolgi yeast, PostGolgi ctrl)
Cc1cc(-n2c(C)cc(C=O)c2C)ccc1I	none (no result: Ecoli tolC, PLAP activator, E coli WT exp, PostGolgi yeast, PostGolgi ctrl)
Cc1cc(C)nc(N2CCCC(C(=O)Nc3cc(F)ccc3C)C2)n1 (stereo not given)	PostGolgi ctrl 30.1
CCOc1cc(OCC)cc(C(=O)Nc2cccc(OC)c2)c1	none (no result: Ecoli tolC, PLAP activator, E coli WT exp, PostGolgi yeast, PostGolgi ctrl)
CCOC(=O)c1ccc(-c2ccc(/C=C3/SC(=S)N(CC(=O)O)C3=O)o2)cc1	HePTP inh 54.5 (no result: Ecoli tolC, PLAP activator, E coli WT exp, PostGolgi yeast, PostGolgi ctrl)
COc1ccccc1N1C(=O)CC(N2CCN(C(c3ccccc3)c3ccccc3)CC2)C1=O (stereo not given)	none (no result: Ecoli tolC, PLAP activator, E coli WT exp, PostGolgi yeast, PostGolgi ctrl)
CCOC(=O)N1CCC(NC(=O)C2CCN(c3ccc(N4CCOCC4)nn3)CC2)CC1	PostGolgi ctrl 36
O=C(O)C1C2C=CC(O2)C1C(=O)Nc1cc(Cl)cc(Cl)c1 (stereo not given)	none (no result: Ecoli tolC, PLAP activator, E coli WT exp, PostGolgi yeast, PostGolgi ctrl)
Cc1nc(CS(=O)c2ccc(Cl)cc2)cc(NCc2ccc(Cl)cc2Cl)n1 (stereo not given)	PostGolgi ctrl 35 (no result: HePTP inh, Ecoli tolC)
Cc1nc2ccccc2c(=O)[nH]1	none (no result: HePTP inh, Ecoli tolC)
CCOc1ccc(OCC)c(NC(=O)C2CCCN(c3nc(C)cc(C)n3)C2)c1 (stereo not given)	none
C/C(=N\Nc1cc(-c2ccccc2)nc(C)n1)c1ccccc1	none (no result: Ecoli tolC, PLAP activator, E coli WT exp, PostGolgi yeast, PostGolgi ctrl)
CCOC(=O)Cc1csc(NC(=S)NC(=O)c2ccc(F)cc2)n1	PostGolgi ctrl 41 (no result: HePTP inh, Ecoli tolC)
Cc1ccc2c(Cl)c(C(=O)NC34CC5CC(CC(C5)C3)C4)sc2c1	none (no result: Ecoli tolC, PLAP activator, E coli WT exp, PostGolgi yeast, PostGolgi ctrl)
Cc1cccc(N2CCN(C(=O)CCCOc3ccccc3)CC2)c1C	PostGolgi ctrl 33
O=C1CCC(=O)N1CCC(c1ccc(F)cc1)c1ccco1 (stereo not given)	none
CCc1cccc(NS(=O)(=O)c2ccc3c(c2)oc(=O)n3C)c1	PostGolgi ctrl 31
O=C(CSc1nc2ncccc2[nH]1)c1ccc(F)cc1	none
COc1c(Cl)cc(/C=C2/SC(=S)N(Cc3ccccc3)C2=O)cc1Cl	none (no result: Ecoli tolC, PLAP activator, E coli WT exp, PostGolgi yeast, PostGolgi ctrl)
Cn1c(=O)n(Cc2ccccc2)c(=O)c2c1nc1n2CCCN1Cc1ccccc1	Ecoli tolC 62.2, PostGolgi ctrl 31.8
O=C1C=C(c2cccc([N+](=O)[O-])c2)C(=O)N1c1ccc(Cl)c(Cl)c1	none (no result: Ecoli tolC, PLAP activator, E coli WT exp, PostGolgi yeast, PostGolgi ctrl)
CCN1C(=O)/C(=C\c2ccc(-c3ccc(C(=O)OC)cc3)o2)SC1=S	none (no result: Ecoli tolC, PLAP activator, E coli WT exp, PostGolgi yeast, PostGolgi ctrl)
COc1ccc(OC)c(NC(=O)C(=O)/C=C(\O)c2cc(OC)ccc2OC)c1	PostGolgi ctrl 30 (no result: HePTP inh, Ecoli tolC)
Cc1cc(/C=N/n2cnnc2)c(C)n1-c1ccc(OCc2ccc(Cl)cc2Cl)cc1	PostGolgi ctrl 96 (no result: HePTP inh, Ecoli tolC, PLAP activator)
CO/N=C(\Cn1ncc(N2CCCC2)c(Br)c1=O)c1ccc(Cl)cc1	none (no result: HePTP inh, Ecoli tolC)
O=C1c2ccccc2C(=O)N1CCC(c1ccc(F)cc1)c1ccco1 (stereo not given)	Ecoli tolC 77
CSc1ccc(/C=C2\C(=O)NC(=O)N(c3ccc(Cl)cc3)C2=O)cc1	none (no result: Ecoli tolC, PLAP activator, E coli WT exp, PostGolgi yeast, PostGolgi ctrl)
COc1ccc(NC(=O)CSc2nc3ncccc3[nH]2)cc1OC	PLAP activator 2 (no result: HePTP inh, Ecoli tolC)
O=C1/C(=C/c2ccc(-c3ccc([N+](=O)[O-])cc3)o2)SC(=S)N1Cc1ccco1	HePTP inh 63.6 (no result: Ecoli tolC, PLAP activator, E coli WT exp, PostGolgi yeast, PostGolgi ctrl)
COc1ccccc1C=C1C(=O)N(C)C(=O)N(C)C1=O	none (no result: Ecoli tolC, PLAP activator, E coli WT exp, PostGolgi yeast, PostGolgi ctrl)
Cn1c(=O)n(Cc2ccccc2)c(=O)c2c1nc1n2CCCN1CCc1ccccc1	none (no result: HePTP inh, Ecoli tolC)
C=CCN1C(=O)/C(=C\c2ccc(OC(=O)c3ccc(Cl)cc3Cl)cc2)SC1=S	none (no result: Ecoli tolC, PLAP activator, E coli WT exp, PostGolgi yeast, PostGolgi ctrl)
CCOC(=O)Cc1csc(NC(=S)NC(=O)c2ccccc2C)n1	none (no result: HePTP inh, Ecoli tolC)
CCOc1ccccc1NC(=O)C(=O)NCC1CCCN1CC (stereo not given)	none (no result: HePTP inh, Ecoli tolC)
O=c1[nH]cc(N=Cc2ccccc2)c(=O)[nH]1	none (no result: Ecoli tolC, PLAP activator, E coli WT exp, PostGolgi yeast, PostGolgi ctrl)
CCOc1ccc(NCC(=O)N/N=C/c2c[nH]c3ccccc23)cc1	none (no result: Ecoli tolC, PLAP activator, E coli WT exp, PostGolgi yeast, PostGolgi ctrl)
CCCNC(=O)Cn1c(=O)oc2ccccc21	PostGolgi yeast 39 (no result: HePTP inh, Ecoli tolC)
Cc1ccc(Cn2c(=O)c3c(nc4n3CCCN4Cc3ccccc3)n(C)c2=O)cc1	PostGolgi ctrl 38.5
COc1cc(C2C(C(=O)OCCOc3ccccc3)=C(C)NC3=C2C(=O)CCC3)ccc1OC(C)=O (stereo not given)	none (no result: Ecoli tolC, PLAP activator, E coli WT exp, PostGolgi yeast, PostGolgi ctrl)
Cn1c(Oc2ccc3c(c2)OCO3)nc2c1c(=O)n(Cc1ccccc1)c(=O)n2C	PostGolgi ctrl 31.4 (no result: HePTP inh, Ecoli tolC)
COc1cc(NC(=O)c2ccc(Cl)c([N+](=O)[O-])c2)c(OC)cc1Cl	none (no result: Ecoli tolC, PLAP activator, E coli WT exp, PostGolgi yeast, PostGolgi ctrl)
COc1cc2cc(C(c3nnnn3C3CCCCC3)N(C)C3CCCCC3)c(=O)[nH]c2cc1OC (stereo not given)	Ecoli tolC 75
Cc1ccc(SCc2[nH]nc3c2C2(C(=O)N(C)c4ccccc42)C(C#N)=C(N)O3)cc1 (stereo not given)	PLAP activator 2
CCOc1cc(/C=C2\N=C(c3ccccc3)OC2=O)ccc1OCc1c(C)no[n+]1[O-]	HePTP inh 66 (no result: Ecoli tolC, PLAP activator, E coli WT exp, PostGolgi yeast, PostGolgi ctrl)
O=C1NC2(Nc3ccccc31)C(=O)Nc1ccccc12 (stereo not given)	PostGolgi yeast 44
COC(=O)C1=C(C)N(c2ccc(C)cc2)C(=O)/C1=C\c1cccc(OC)c1O	none (no result: Ecoli tolC, PLAP activator, E coli WT exp, PostGolgi yeast, PostGolgi ctrl)
O=C(Nc1ccc2ccccc2c1)c1cccc(Cl)c1Cl	none (no result: Ecoli tolC, PLAP activator, E coli WT exp, PostGolgi yeast, PostGolgi ctrl)
